Laboratory results from ChEMBL document CHEMBL1134514, “Synthesis of novel gamma-aminobutyric acid (GABA) uptake inhibitors. 5.(1) Preparation and structure-activity studies of tricyclic analogues of known GABA uptake inhibitors” (J Med Chem, 2001).
pIC50: −log10 of the molar value.

What was measured:
[1] = biological target: T1, GABA transporter (Mus musculus) (UniProt P31650+P31651+P31649+P31648); experiment: Ratio for ED50 values for inhibition of rotarod to inhibition of DMCM-induced convulsions in mice; format: functional
Outline: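 Protective index is the rotarod ED50 divided by the ED50 for inhibiting DMCM (15 mg/kg ip) clonic seizures. Both were measured in mice after ip dosing.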

GABA transporter = GABA transporter (Rattus norvegicus, UniProt P31647+P23978+P31646+P48056); experiment: In vitro inhibition of [3H]GABA uptake in rat synaptosomes was determined; format: functional, subcellular, Brain
Outline: (§1)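 Rat forebrain homogenized in ice-cold 0.32 M sucrose, spun 10 min at 600 g, 4 °C; pellet resuspended in pH 7.4 phosphate/NaCl/glucose buffer. Synaptosomes (0.1 mg protein) preincubated with test substance 8 min at 30 °C, then [3H]-GABA (0.9 nM final) plus unlabeled GABA (0.9 nM final) for 8 min. Filtration on glass fiber, ice-cold saline washes, scintillation counting. IC50 as mean of two determinations.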

[2] = biological target: T1, GABA transporter (Mus musculus); experiment: In vivo anticonvulsant effect measured as rotarod in mice after ip administration; format: functional, organism-based
Outline: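 Mice pretrained 2 min on rotarod (6 rpm, 3 cm rod), then dosed ip. On testing, a mouse that fell was placed back on the rod. Testing ended at 10 failures or after 2 min. ED50 in mg/kg.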

[3] = biological target: T1, GABA transporter (Mus musculus); experiment: In vivo anticonvulsant effect measured as inhibition of DMCM -induced seizures in mice after ip administration.; format: functional, organism-based
Outline: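 Female NMRI mice given test drug ip 30 min before DMCM 15 mg/kg ip. Observed for 30 min for clonic seizures and death, N = 5-10 per dose. ED50 in mg/kg.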

Rattus norvegicus [4] = species: Rattus norvegicus; experiment: In vitro inhibition of [3H]GABA uptake determined; format: functional; outline: as §1
Rattus norvegicus [5] = species: Rattus norvegicus; experiment: In vitro inhibition of [3H]GABA uptake in rat synaptosomes was determined; No activity; format: functional, Brain

IC50 (GABA transporter) [nM] | pIC50 (Rattus norvegicus [4]) | SMILES | Protective index [1] | ED50 [2] [mg/kg] | ED50 [3] [mg/kg] | IC50 (Rattus norvegicus [5])
55 |  | Cl.O=C(O)[C@@H]1CCCN(CCOCCC(c2ccccc2)c2ccccc2)C1 | 5.3 |  |  | 
105 |  | Cl.O=C(O)[C@@H]1CCCN(CCOCCN2c3ccccc3Sc3ccc(C(F)(F)F)cc32)C1 | > 1.6 | > 60 | 38 | 
1161 |  | Cl.O=C(O)[C@@H]1CCCN(CCON=C2c3ccccc3CCc3ccccc32)C1 | > 3.3 | > 100 | 30 | 
14600 |  | Cl.O=C(O)[C@@H]1CCCN(CCOCCN2c3ccccc3Oc3ccccc32)C1 |  |  |  | 
 | 5.66 | O=C(O)[C@@H]1CCCN(CCOC=C2c3ccccc3CCc3ccccc32)C1 |  |  |  | 
68 |  | Cl.O=C(O)[C@@H]1CCCN(CCOCCN2c3cc(Cl)ccc3CCc3ccc(Cl)cc32)C1 | > 2.2 | > 100 | 45 | 
90 |  | Cl.O=C(O)[C@@H]1CCCN(CCOCCN(c2ccccc2)c2ccccc2)C1 | 1.6 |  |  | 
2018 |  | O=C(O)[C@@H]1CCCN(CCC=C2c3ccccc3-c3ccccc32)C1 |  |  |  | 
770 |  | Cl.O=C(O)[C@H]1CCCN(CCOCC=C2c3ccccc3CCc3ccccc32)C1 | > 3.3 | > 100 | 30 | 
184 |  | Cl.O=C(O)[C@@H]1CCCN(CCOCCN2c3ccccc3CCc3ccccc32)C1 | 5.7 | 85 | 15 | 
 | 5.99 | O=C(O)[C@@H]1CCCN(CCOCCN2c3ccc(Br)cc3CCc3cc(Br)ccc32)C1 |  |  |  | 
 |  | O=C(O)C1CCCN(CCOC2c3ccccc3-c3ccccc32)C1 (stereo not drawn) |  |  |  | Not Active
82 |  | Cl.O=C(O)[C@@H]1CCCN(CCON=C(c2ccccc2)c2ccccc2)C1 |  |  |  | 
308 |  | Cl.O=C(O)[C@@H]1CCCN(CCOCCN2c3ccccc3Sc3ccccc32)C1 | 1.8 | 54 | 30 | 
647 |  | Cl.O=C(O)[C@@H]1CCCN(CCOCCN2c3ccccc3C=Cc3ccccc32)C1 | > 1 | > 30 | 30 | 
851 |  | Cl.O=C(O)[C@@H]1CCCN(CCOCCN2c3ccccc3CCCc3ccccc32)C1 | > 1.5 |  | 60 | 
265 |  | Cl.O=C(O)[C@@H]1CCCN(CCOCCN2c3ccccc3CCc3ccc(F)cc32)C1 |  |  |  | 
13600 |  | O=C(O)C1CCCN(CCC=C2c3ccccc3CCc3ccccc32)C1 (stereo not drawn) |  | > 60 | > 60 | 
1202 |  | Cl.O=C(O)C1=CCCN(CCOCCC2c3ccccc3CCc3ccccc32)C1 |  |  |  | 
74 |  | Cl.O=C(O)[C@@H]1CCCN(CCOCCN2c3ccccc3CCc3ccc(Cl)cc32)C1 | > 2 | > 30 | 15 | 
460 |  | Cl.O=C(O)[C@@H]1CCCN(CCCOCC=C2c3ccccc3CCc3ccccc32)C1 | > 2.5 | > 150 | 60 | 
 | 7.06 | O=C(O)[C@@H]1CCCN(CCOC=C(c2ccccc2)c2ccccc2)C1 |  |  |  | 
696 |  | Cl.O=C(O)[C@@H]1CCCN(CCOCCCN2c3ccccc3CCc3ccccc32)C1 | > 1.2 | > 60 | 50 | 
51 |  | Cl.O=C(O)CC1CCN(CCOCCN2c3ccccc3CCc3ccccc32)C1 (stereo not drawn) | 3.2 | 100 | 31 | 
2495 |  | Cl.O=C(O)[C@H]1CCCN(CCOC/C=C2\c3ccccc3CCc3ccc(Cl)cc32)C1 | > 1.2 | > 60 | 50 | 
> 40000 |  | Cl.O=C(O)[C@@H]1CCCN(CCOCCn2c3ccccc3c3ccccc32)C1 |  |  |  | 
644 |  | Cl.O=C(O)C1=CCCN(CCOCCN2c3ccccc3CCc3ccccc32)C1 | 2.9 | 21 | 7.3 | 
5509 |  | Cl.O=C(O)[C@@H]1CCCN(CCON=C2c3cc(Cl)ccc3CCc3ccc(Cl)cc32)C1 | 1.1 | 40 | 35 | 
248 |  | Cl.O=C(O)[C@@H]1CCCN(CCOCCN2c3ccc(F)cc3CCc3cc(F)ccc32)C1 |  |  |  | 
561 |  | Cl.O=C(O)[C@H]1CCCN(CCOCCC2c3ccccc3CCc3ccccc32)C1 | > 2.6 | > 60 | 23 | 

SMILES | IC50 (GABA transporter) [nM] | pIC50 (Rattus norvegicus [4]) | Protective index [1] | ED50 [2] [mg/kg] | ED50 [3] [mg/kg] | IC50 (Rattus norvegicus [5])
Cl.O=C(O)C1CCCN(CCOC(c2ccccc2)c2ccccc2)C1 (stereo not drawn) | 1370 |  |  |  |  | 
O=C(O)C1CCCN(CCOC2c3ccccc3C=Cc3ccccc32)C1 (stereo not drawn) | 2500 |  |  |  |  | 
